Results reported in ChEMBL document CHEMBL5149984, “Discovery of HN37 as a Potent and Chemically Stable Antiepileptic Drug Candidate” (J Med Chem, 2021).

What was measured:
[1] = target: T1, Potassium voltage-gated channel subfamily KQT member 2/member 3 (Rattus norvegicus) (UniProt O88943+O88944); assay: Agonist activity at rat KCNQ2/3 channel expressed in CHO cells assessed as amplitude change of outward current at 10 uM by patch clamp method; type: cell-based; conditions: filed as agonist
Summary of the method: (§1)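 Whole-cell patch clamp at room temperature on CHO cells (DMEM/F12, 10% FBS) transiently co-transfected with EGFP and hKCNQ1, rKCNQ2, rKCNQ3 A278T, hKCNQ4 or hKCNQ5; KCNQ2/3 at 1:1 cDNA ratio. Pipette solution 145 mM KCl, 5 mM MgATP, pH 7.3; bath 140 mM NaCl, 5 mM KCl, pH 7.4, under perfusion. V1/2 from Boltzmann fits; I/I0 is current amplitude with versus without compound; n = 4−6.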

[2] = Cmax in Kunming mouse brain at 5 mg/kg, po measured upto 24 hrs by LC-MS/MS method; type: ADME, organism-based; parameters: dose 5 mg/kg, time < 24 hrs, route po
Summary of the method: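 KM male mice (18−24 g), fasted 12 h before and 2 h after dosing. HN37 given orally at 5 mg/kg in 5% DMSO/5% Tween 80/90% saline, or iv at 2 mg/kg after dilution in saline with 1% Tween 80; n = 3 per time point. Blood sampled 0.25–24 h (from 0.083 h after iv); whole brain taken after oral dosing. Plasma and brain extracted with acetonitrile, quantified by LC−MS/MS; AUC0−t by trapezoidal method.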

[3] = AUC(0 to t) in Sprague-Dawley rat at 2 mg/kg, po measured upto 24 hrs by LC-MS/MS method; type: ADME, organism-based; parameters: dose 2 mg/kg, time < 24 hrs, route po; conditions: in vivo
Summary of the method: (§2)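 Male SD rats (180−220 g) dosed orally at 2, 6 or 20 mg/kg in escalating fashion, handled as in the mouse study: 12 h fast, acetonitrile extraction of plasma, LC−MS/MS quantification. AUC0−t by trapezoidal method to the last measurable concentration.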

[4] = Tmax in Kunming mouse brain at 5 mg/kg, po measured upto 24 hrs by LC-MS/MS method; type: ADME, organism-based
Summary of the method: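 Male KM mice (18–24 g), fasted 12 h before and 2 h after dosing, n = 3 per time point. Oral dose in 5% DMSO/5% Tween 80/90% saline; i.v. dose is that formulation diluted in saline with 1% Tween 80. Blood sampled 0.25–24 h after oral dosing, 0.083–24 h after i.v.; whole brain taken after oral dosing. Acetonitrile extraction with internal standard, LC-MS/MS.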

[5] = Metabolic stability in dog liver microsomes assessed as half life; type: ADME, Canis lupus familiaris, Microsome
[6] = AUC(0 to t) in Sprague-Dawley rat at 20 mg/kg, po measured upto 24 hrs by LC-MS/MS method; type: ADME, organism-based; parameters: dose 20 mg/kg, time < 24 hrs, route po; conditions: in vivo; summary of the method: as §2
[7] = target: T2, Potassium voltage-gated channel subfamily KQT member 1 (Homo sapiens, UniProt P51787); assay: Agonist activity at human KCNQ1 channel expressed in CHO cells assessed as shift of half voltage of maximal activation at 0.1 uM by patch clamp method; type: cell-based; summary of the method: as §1
T2 sequence (P51787 whole entry): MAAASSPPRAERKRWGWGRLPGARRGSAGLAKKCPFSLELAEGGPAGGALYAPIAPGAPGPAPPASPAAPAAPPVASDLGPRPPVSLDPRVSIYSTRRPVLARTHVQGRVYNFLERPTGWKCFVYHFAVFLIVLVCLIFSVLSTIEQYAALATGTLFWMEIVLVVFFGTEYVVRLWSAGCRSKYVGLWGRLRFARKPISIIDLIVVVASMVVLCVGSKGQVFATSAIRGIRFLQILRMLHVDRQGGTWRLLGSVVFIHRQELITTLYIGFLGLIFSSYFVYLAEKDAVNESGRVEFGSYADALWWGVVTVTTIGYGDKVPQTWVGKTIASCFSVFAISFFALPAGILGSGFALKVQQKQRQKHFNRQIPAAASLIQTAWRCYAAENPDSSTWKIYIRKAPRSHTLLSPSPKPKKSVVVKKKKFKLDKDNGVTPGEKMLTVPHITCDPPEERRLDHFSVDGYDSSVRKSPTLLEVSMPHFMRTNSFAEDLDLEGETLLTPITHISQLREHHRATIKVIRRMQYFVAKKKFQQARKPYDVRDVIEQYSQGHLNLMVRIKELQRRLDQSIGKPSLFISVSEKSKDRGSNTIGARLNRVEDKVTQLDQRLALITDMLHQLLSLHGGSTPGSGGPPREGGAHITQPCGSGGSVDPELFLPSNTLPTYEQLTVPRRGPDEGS

[8] = target: T3, CYP1A2 (Homo sapiens, UniProt P05177); assay: Ratio of IC50 for human liver microsome CYP1A2 in absence of NADPH to IC50 for human liver microsome CYP1A2 in presence of NADPH; conditions: liver microsomes, read-out: Ratio IC50
T3 sequence (P05177 whole entry): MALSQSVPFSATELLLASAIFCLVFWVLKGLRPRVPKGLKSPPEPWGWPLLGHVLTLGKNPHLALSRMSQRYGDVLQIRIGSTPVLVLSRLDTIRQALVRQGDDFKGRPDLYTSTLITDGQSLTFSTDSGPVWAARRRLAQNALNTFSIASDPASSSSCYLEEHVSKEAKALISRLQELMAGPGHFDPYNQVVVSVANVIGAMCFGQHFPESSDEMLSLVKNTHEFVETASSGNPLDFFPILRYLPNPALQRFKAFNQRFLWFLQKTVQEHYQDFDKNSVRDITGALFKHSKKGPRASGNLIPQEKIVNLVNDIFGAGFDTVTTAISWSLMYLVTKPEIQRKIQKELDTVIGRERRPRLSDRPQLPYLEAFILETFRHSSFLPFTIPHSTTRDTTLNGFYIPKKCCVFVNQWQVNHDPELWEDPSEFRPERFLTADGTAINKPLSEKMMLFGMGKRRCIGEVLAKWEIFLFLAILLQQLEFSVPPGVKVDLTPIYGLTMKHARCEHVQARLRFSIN

[9] = Tmax in Sprague-Dawley rat at 2 mg/kg, po measured upto 24 hrs by LC-MS/MS method; type: ADME, organism-based; conditions: in vivo
Summary of the method: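 Male SD rats (180–220 g) dosed orally at 2, 6 and 20 mg/kg, handled like the mice: fasting, 5% DMSO/5% Tween 80/saline vehicle, acetonitrile extraction, LC-MS/MS of plasma. In a separate set at 6 mg/kg p.o., blood and brain were sampled together.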

[10] = Cmax in Sprague-Dawley rat blood at 6 mg/kg, po measured upto 24 hrs by LC-MS/MS method; type: ADME, organism-based; parameters: time < 24 hrs, dose 6 mg/kg, route po
Summary of the method: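 Male SD rats (180−220 g) given single oral doses of 2, 6 and 20 mg/kg; handled as in the mouse PK study (fasted 12 h before and 2 h after dosing, 5% DMSO/5% Tween 80/90% saline formulation). In a separate 6 mg/kg p.o. set, blood and brain were sampled together. Plasma and brain levels by LC−MS/MS.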

[11] = target: T1, Potassium voltage-gated channel subfamily KQT member 2/member 3 (Rattus norvegicus); assay: Potency index, ratio of retigabine EC50 to test compound EC50 for agonist activity at rat KCNQ2/3 channel expressed in CHO cells by patch clamp method; type: cell-based
[12] = target: CYP3A4 (Homo sapiens, UniProt P08684); assay: Ratio of IC50 for human liver microsome CYP3A4 using testosterone as substrate in absence of NADPH to IC50 for human liver microsome CYP3A4 using testosterone as substrate in presence of NADPH; conditions: liver microsomes, probe testosterone, read-out: Ratio IC50
Chain of CYP3A4 (P08684 whole entry): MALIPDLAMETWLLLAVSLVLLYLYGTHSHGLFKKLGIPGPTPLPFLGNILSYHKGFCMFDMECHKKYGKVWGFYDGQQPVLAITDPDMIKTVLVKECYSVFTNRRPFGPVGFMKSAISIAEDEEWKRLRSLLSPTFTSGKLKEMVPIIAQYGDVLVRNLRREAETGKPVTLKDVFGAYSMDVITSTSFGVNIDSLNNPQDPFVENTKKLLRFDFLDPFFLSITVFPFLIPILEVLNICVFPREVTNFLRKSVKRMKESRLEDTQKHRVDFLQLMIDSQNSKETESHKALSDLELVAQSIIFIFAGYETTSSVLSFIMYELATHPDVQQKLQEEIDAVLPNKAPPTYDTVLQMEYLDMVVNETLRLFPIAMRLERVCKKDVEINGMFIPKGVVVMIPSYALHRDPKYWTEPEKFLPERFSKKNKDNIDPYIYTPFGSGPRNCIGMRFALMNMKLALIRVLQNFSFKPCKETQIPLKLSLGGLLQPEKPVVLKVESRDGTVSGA
Summary of the method: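 Human liver microsomes preincubated 0.5 h with 0.10−50 μM compound, with or without NADPH, then CYP-specific probe substrates added (CYP3A4 with midazolam 1′-hydroxylation and with testosterone 6β-hydroxylation). Metabolites quantified by LC−MS/MS; % activity remaining computed against no-compound control. IC50 fitted by Probit model; ratio = IC50(−NADPH)/IC50(+NADPH).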

[13] = Metabolic stability in rat liver microsomes assessed as half life; type: ADME, Microsome
[14] = Ratio of TC50 for Kunming mouse to EC50 for anticonvulsant activity in Kunming mouse; type: toxicity
Summary of the method: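 Male KM mice dosed orally in 0.5% CMC-Na and killed straight after the 1 h MES or rotarod test. Brain and plasma levels measured by LC−MS/MS. EC50 and TC50 fitted by nonlinear regression of protection or motor impairment against mean brain concentration; ratio = TC50,brain/EC50,brain.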

[15] = Metabolic stability in monkey liver microsomes assessed as intrinsic clearance; type: ADME, Macaca mulatta, Microsome; conditions: rhesus monkey, read-out: CLH
[16] = target: T3, CYP1A2; assay: Inhibition of human liver microsome CYP1A2 at 0.10 to 50 uM preincubated with NADPH for 0.5 hrs followed by substrate addition by LC-MS/MS method relative to control; type: ADME; conditions: liver microsomes, dose 0.1-50 µM

SMILES | Activity [1] | Cmax [2] | AUC(0-t) at 24 h [3] | Tmax [4] | half-life [5] | AUC(0-t) at 24 h [6] | Activity [7] | IC50 shift [8] | Tmax [9] | Cmax [10] | Ratio EC50 [11] | IC50 shift [12] | half-life [13] | selectivity ratio [14] | CLint scaled [15] | inhibition at 0.5 h, up to 50 µM [16]
CCOC(=O)Nc1ccc(NCc2ccc(F)cc2)cc1N [EZOGABINE] | 1.97 | – | – | – | – | – | – | – | – | – | – | – | – | – | – | –
C#CCN(Cc1ccc(F)cc1)c1cc(C)c(NC(=O)OC)c(C)c1 | – | 263 ng/mL | 247 ng·h/mL | 15 min | 35.5 min | 1920 ng·h/mL | -5.47 mV | > 1.5 | 30 min | 162 ng/mL | 125 | < 1.5 | 23.7 min | 49.6 | 112 mL/min/kg | < 25%
